pIC50, pKd: −log10 of the molar value. Active and inactive are the calls of the source. The calls are words filed in the database; no cut-off is given here.
Legend:
HepG2 [1] = experiment: Cytotoxicity in human HepG2 cells assessed as reduction in cell viability incubated for 48 hrs by MTT assay; assay type: functional, cell-based; settings: HepG2, 48 h
Procedure, shortened: (§1)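 Cells grown at 37°C, 5% CO₂ (HepG2, OVCAR-3, Caov-3 in DMEM + 10% FBS; A549, HeLa, A375, MCF-7 in RPMI 1640 + 10% FBS). Seeded at 4-5×10³/well in triplicate, adhered overnight, exposed to 0.03–300 μM (DMSO <0.1%) for 48 h. MTT added for 4 h, formazan dissolved in DMSO, absorbance read. IC50 from dose–response curves, mean ± SD of at least three independent experiments.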

OVCAR-3 = experiment: Cytotoxicity in human OVCAR3 cells assessed as reduction in cell viability incubated for 48 hrs by MTT assay; assay type: functional, cell-based; settings: OVCAR-3, 48 h; procedure, shortened: as §1
HepG2 [2] = experiment: Induction of apoptosis in human HepG2 cells assessed as late apoptotic cells level at 0.3 uM incubated for 24 hrs by Annexin V-FITC/PI staining based flow cytometry (reference value: 5.12%); assay type: functional
HepG2 [3] = experiment: Inhibition of mitotic exit in human HepG2 cells assessed as increase in nuclear phosphohistone H3 levels at 100 uM incubated for 48 hrs by immunofluorescence assay relative to control; assay type: functional; parameters: scale not given: the % may be the effect or the level left
Procedure, shortened: (§2)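 HepG2 seeded at 4×10³/well, overnight adhesion, treated 48 h. Fixed 15 min in 4% formaldehyde, permeabilized with Triton X-100, BSA-blocked, anti-phospho-histone H3 (Ser10) at 4°C overnight, fluorescent anti-rabbit secondary, DAPI counterstain. Fluorescence read relative to DMSO control; PHH3-positive cells counted in random fields as % of total. At least two experiments.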

MCF7 = experiment: Cytotoxicity in human MCF7 cells assessed as reduction in cell viability incubated for 48 hrs by MTT assay; assay type: functional, cell-based; settings: MCF7, 48 h; procedure, shortened: as §1
Caov-3 cell line = experiment: Cytotoxicity in human Caov3 cells assessed as reduction in cell viability incubated for 48 hrs by MTT assay; assay type: functional, cell-based; settings: Caov-3, 48 h; procedure, shortened: as §1
HepG2 [4] = experiment: Inhibition of cell migration in human HepG2 cells incubated for 48 hrs by wound healing assay; assay type: functional, cell-based
Procedure, shortened: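 HepG2 seeded at 15×10⁴/well in triplicate overnight. Confluent monolayers scratched with a pipette tip, PBS-washed, medium with 0.3 μM compound added. Wounds photographed at 0, 24, 48, 72 h; wound area measured by image analysis. At least two separate experiments.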

Tubulin (Homo sapiens) [5] = molecular target: T1, Tubulin (Homo sapiens) (UniProt P68371+Q9H4B7+P0DPH7+P68366+Q13509+Q71U36+P04350+Q3ZCM7+P07437+P68363+Q9BQE3+Q6PEY2+Q13885+Q9BVA1+Q9BUF5); experiment: Inhibition of tubulin polymerization in human HepG2 cells assessed as condensed chromosome formation at 0.3 uM incubated for 48 hrs by immunofluorescent staining; assay type: cell-based
Procedure, shortened: (§3)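 HepG2 treated 48 h (vehicle 0.1% DMSO; 0.3 μM paclitaxel reference). Fixed in formaldehyde, permeabilized with Triton X-100, BSA-blocked, anti-α-tubulin overnight at 4°C, fluorescent secondary, DAPI counterstain; imaged for microtubule network and chromosome morphology.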

HepG2 [6] = experiment: Induction of apoptosis in human HepG2 cells assessed as increase in cleaved caspase-3 level at 0.03 to 0.3 uM incubated for 48 hrs by Western blot analysis; assay type: functional, cell-based
Procedure, shortened: (§4)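 HepG2 cells treated 48 h. Lysates in RIPA buffer with protease/phosphatase inhibitors; 25 μg protein run on SDS-PAGE, transferred to PVDF, blocked in 5% milk/TBST, primary antibodies overnight at 4°C (caspase-3, cleaved caspase-3, cleaved PARP), HRP secondary 1 h at room temperature, ECL detection; densitometry quantified.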

HeLa = experiment: Cytotoxicity in human HeLa cells assessed as reduction in cell viability incubated for 48 hrs by MTT assay; assay type: functional, cell-based; procedure, shortened: as §1
HepG2 [7] = experiment: Inhibition of mitotic exit in human HepG2 cells assessed as increase in nuclear phosphohistone H3 levels incubated for 48 hrs by immunofluorescence assay; assay type: functional, cell-based; procedure, shortened: as §2
HepG2 [8] = experiment: Inhibition of cell invasion in human HepG2 cells assessed as retardation of cell penetration through matrigel-coated membranes at 0.3 uM incubated for 48 hrs; assay type: functional, cell-based
Procedure, shortened: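 HepG2 cells treated with compound or DMSO seeded in upper Transwell chamber in serum-free medium with Matrigel; complete medium in lower chamber. After 48 h at 37°C, 5% CO₂, invaded cells crystal-violet stained and photographed.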

A549 = experiment: Cytotoxicity in human A549 cells assessed as reduction in cell viability incubated for 48 hrs by MTT assay; assay type: functional, cell-based; settings: A549, 48 h; procedure, shortened: as §1
Tubulin (Sus scrofa) = Tubulin (Sus scrofa) (UniProt P02554+P02550); experiment: Inhibition of porcine brain tubulin polymerization assessed as reduction in rate and extent of tubulin assembly measured at 37 degC every 30 secs for 60 mins by fluorescence based assay
HepG2 [9] = experiment: Inhibition of mitotic exit in human HepG2 cells assessed as increase in nuclear phosphohistone H3 levels at 0.03 to 0.3 uM incubated for 48 hrs by Western blot analysis relative to control; assay type: functional, cell-based
[10] = molecular target: Cell division cycle protein 20 homolog (Homo sapiens, UniProt Q12834); experiment: Binding affinity to CDC20 (unknown origin) by SPR analysis
Procedure, shortened: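 Recombinant human Cdc20 (>95% pure) coupled by EDC/NHS to an acid-coupling chip; PBS pH 7.4 running buffer. Compounds injected as a gradient dilution series starting at 200 μM, 120-140 s association, 160 s dissociation. Steady-state values plotted against concentration; K_D from a one-to-one / single-site model.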

HepG2 [11] = experiment: Induction of apoptosis in human HepG2 cells assessed as necrotic cells level at 0.3 uM incubated for 24 hrs by Annexin V-FITC/PI staining based flow cytometry (reference value: 1.48%); assay type: functional
Tubulin (Homo sapiens) [12] = molecular target: T1, Tubulin (Homo sapiens); experiment: Inhibition of tubulin polymerization in human HepG2 cells assessed as disruption of microtubule organization in cytosol at 0.3 uM incubated for 48 hrs by immunofluorescent staining; assay type: cell-based; procedure, shortened: as §3
HepG2 [13] = experiment: Induction of apoptosis in human HepG2 cells assessed as early apoptotic cells level at 0.3 uM incubated for 24 hrs by Annexin V-FITC/PI staining based flow cytometry (reference value: 4.02%); assay type: functional
HepG2 [14] = experiment: Induction of apoptosis in human HepG2 cells assessed as increase in cleaved PARP level at 0.03 to 0.3 uM incubated for 48 hrs by Western blot analysis; assay type: functional, cell-based; procedure, shortened: as §4
A-375 = experiment: Cytotoxicity in human A375 cells assessed as reduction in cell viability incubated for 48 hrs by MTT assay; assay type: functional, cell-based; settings: A-375, 48 h; procedure, shortened: as §1
HepG2 [15] = experiment: Induction of apoptosis in human HepG2 cells assessed as viable cells level at 0.3 uM incubated for 24 hrs by Annexin V-FITC/PI staining based flow cytometry (reference value: 89.38%); assay type: functional

Sequence of Cell division cycle protein 20 homolog (Q12834 whole entry): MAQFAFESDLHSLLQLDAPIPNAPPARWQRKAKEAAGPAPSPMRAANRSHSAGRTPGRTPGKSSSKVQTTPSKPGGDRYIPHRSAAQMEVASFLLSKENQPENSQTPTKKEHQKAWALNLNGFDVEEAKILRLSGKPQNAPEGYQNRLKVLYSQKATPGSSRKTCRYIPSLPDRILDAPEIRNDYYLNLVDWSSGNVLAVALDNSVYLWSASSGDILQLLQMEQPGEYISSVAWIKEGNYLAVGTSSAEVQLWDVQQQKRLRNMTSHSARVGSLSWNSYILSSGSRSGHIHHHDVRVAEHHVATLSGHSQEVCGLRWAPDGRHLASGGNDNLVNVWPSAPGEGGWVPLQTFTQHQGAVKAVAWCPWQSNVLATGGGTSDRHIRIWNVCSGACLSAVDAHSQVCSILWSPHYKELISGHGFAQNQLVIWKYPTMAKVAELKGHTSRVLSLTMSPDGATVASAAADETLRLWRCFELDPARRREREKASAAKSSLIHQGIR
Sequence of Tubulin (Sus scrofa) (P02550 whole entry, looked up): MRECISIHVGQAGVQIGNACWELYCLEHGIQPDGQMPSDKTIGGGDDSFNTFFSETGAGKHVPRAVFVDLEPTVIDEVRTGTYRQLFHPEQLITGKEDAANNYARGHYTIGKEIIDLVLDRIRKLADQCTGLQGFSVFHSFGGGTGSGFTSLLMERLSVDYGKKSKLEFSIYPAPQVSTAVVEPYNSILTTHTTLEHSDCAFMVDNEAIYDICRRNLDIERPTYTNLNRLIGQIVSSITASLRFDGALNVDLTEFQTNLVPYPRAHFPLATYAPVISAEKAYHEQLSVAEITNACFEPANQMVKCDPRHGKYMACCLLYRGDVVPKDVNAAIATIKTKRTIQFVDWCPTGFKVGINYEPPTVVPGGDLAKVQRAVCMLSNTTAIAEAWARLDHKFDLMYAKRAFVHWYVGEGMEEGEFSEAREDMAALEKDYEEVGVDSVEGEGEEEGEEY
Sequence of Tubulin (Sus scrofa) (P02554 whole entry, looked up): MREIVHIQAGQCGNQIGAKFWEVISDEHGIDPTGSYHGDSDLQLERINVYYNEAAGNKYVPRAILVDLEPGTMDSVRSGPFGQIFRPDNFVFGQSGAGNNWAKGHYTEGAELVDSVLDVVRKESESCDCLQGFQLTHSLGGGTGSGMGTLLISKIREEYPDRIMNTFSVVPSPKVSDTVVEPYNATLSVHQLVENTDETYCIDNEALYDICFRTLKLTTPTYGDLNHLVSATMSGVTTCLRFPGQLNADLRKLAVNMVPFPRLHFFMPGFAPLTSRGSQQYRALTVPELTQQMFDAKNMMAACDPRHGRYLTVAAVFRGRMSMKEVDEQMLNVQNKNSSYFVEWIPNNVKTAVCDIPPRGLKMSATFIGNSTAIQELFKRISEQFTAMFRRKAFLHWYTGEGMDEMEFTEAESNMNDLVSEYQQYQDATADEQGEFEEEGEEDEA

| pKd [10] | SMILES | pIC50 (HepG2 [1]) | pIC50 (OVCAR-3) | pIC50 (MCF7) | pIC50 (Caov-3 cell line) | pIC50 (HeLa) | pIC50 (A549) | pIC50 (A-375) | also measured |
| --- | --- | --- | --- | --- | --- | --- | --- | --- | --- |
| 3.92 | Nc1nc(F)nc2c1ncn2C(NC(=O)OCCN1CCOCC1)C(Cl)(Cl)Cl (stereo not given) | 6.22 | 5.77 | 6.70 | 5.82 | 6.52 | 5.82 | 6.15 | Activity (HepG2 [2]): 4.71%; Activity (HepG2 [3]): 10%; inhibition (HepG2 [4]): Dose-dependent effect; inhibition (Tubulin (Homo sapiens) [5]): Active; Activity (HepG2 [6]): Active; Activity (HepG2 [7]): Dose-dependent effect; inhibition (HepG2 [8]): Active; inhibition (Tubulin (Sus scrofa)): Dose-dependent effect; Activity (HepG2 [9]): Active; Activity (HepG2 [11]): 0.24%; inhibition (Tubulin (Homo sapiens) [12]): Active; Activity (HepG2 [13]): 37.35%; Activity (HepG2 [14]): Active; Activity (HepG2 [15]): 57.7% |
| 3.79 | Cc1ncc([N+](=O)[O-])n1CCOC(=O)NC(n1cnc2c(N)nc(F)nc21)C(Cl)(Cl)Cl (stereo not given) | 6.22 | 5.82 | 6.10 | 5.92 | 5.72 | 5.44 | 6.30 |  |

Source: ChEMBL document CHEMBL4402600, “Discovery of a Dual Tubulin Polymerization and Cell Division Cycle 20 Homologue Inhibitor via Structural Modification on Apcin” (J Med Chem, 2020)
